GASC-1 inh = human JMJD2C demethylase inhibition; 0.069% of 330,000 active; inhibition, % at 2.35 µM; Q9H3R0; GST-JMJD2C(1-420) H3K9me3 demethylation, DELFIA europium;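 active = more than half of a compound's replicate wells show inhibition beyond 50%, single wells judged on their own value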;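 note: signal counts dimethyl H3K9 product captured on neutravidin plate; 0% = median of DMSO wells and 100% = 0.3 times that DMSO median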
SIAE inh = human SIAE inhibition, primary screen; AID 1053197; SIAE FP-Rh probe binding, fluorescence polarization; 0.69% of 370,000 active; inhibition, % at 9.66 µM; Q9HAT2;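 active = inhibition above a cutoff: mean of compounds within the control limits plus 3 SD of those, cut at about 17% in these data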;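 note: 0% = plate median of compound wells and 100% = probe without SIAE protein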
HTRA1 inhibitor = blocks human HTRA1 serine peptidase; Q92743; recombinant HTRA1, FP-rhodamine activity-based probe, fluorescence polarization; inhibition, % at 5.96 µM; 0.5% of 340,000 active; AID 504803; in the data active = inhibition above about 36%;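 note: 0% = enzyme with DMSO and 100% = wells lacking enzyme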
PRMT1 FP inh = inhibitors of human PRMT1; Q99873; recombinant PRMT1, activity-based probe fluorescence polarization; inhibition, % at 2.79 µM; 1.3% of 370,000 active;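 active = inhibition above about 21% made by adding two undisclosed values, limit read from the data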
ABHD4 inh = inhibits mouse alpha/beta hydrolase domain 4; inhibition, % at 8.92 µM; purified mABHD4, FP-Rh probe fluorescence polarization; AID 720543; Q8VD66; 0.54% of 370,000 active;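 active = inhibition exceeding the mean over every tested compound plus 3 SD, cut at about 30% in these data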;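 note: 0% = plate median of compound wells and 100% = S159A mutant with DMSO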
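System: mouse ABHD4 enzyme, wild type / Medium: HEPES pH 7.0, NaCl, Pluronic buffer / Reagent: FP-Rh activity-based fluorescent probe / Control set: S159A mutant high control, sample median low control / Detection: fluorescence polarization with parallel and perpendicular emission, 525/598 nm / Schedule: 45 min + 60 min at 25 °C / Compound dosing: 8.92 µM, single dose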
PRMT1 confirm = confirmation of human PRMT1 inhibitors; shares compounds with PRMT1 FP inh; recombinant His-PRMT1, activity-based probe fluorescence polarization; inhibition, % at 2.79 µM; 42% of 3,300 active; AID 687036;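 active = mean inhibition across replicates above the hit cutoff derived for the earlier primary screen, cut at about 22% in these data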
* marks the source's active call; other numbers are inactive results; · = not tested or not shown. A selection: hits, their analogues and other compounds. The true share with any hit is near 2.4%.

SMILES	GASC-1 inh	SIAE inh	HTRA1 inhibitor	PRMT1 FP inh	ABHD4 inh	PRMT1 confirm
COc1ccc(NS(=O)(=O)c2ccc(N3CCCC3)c(NC(=S)Nc3ccc(SC(F)F)cc3)c2)cc1	-5	-7	-8	29*	1	3
CC(C)C[C@@H]1CN(CCCC[C@H]2CNC(=O)C(=O)N2CCC2CCCCC2)C(=O)C(=O)N1CCc1ccc(O)cc1	·	5	·	-3	-1	·
O=C(O)c1cc(-c2ccc(/C=C3\NC(=O)N(c4ccc(Cl)cc4)C3=O)o2)ccc1Cl	1	-2	6	27*	15	22*
CC(C)N1CCCCC(NC(=O)c2ccc(-c3ccccc3)cc2)C1=O (stereo unspecified)	·	-2	·	3	-3	·
CC(C)CC(NC(=O)c1ccccc1)C(=O)N/N=C/c1ccco1 (stereo unspecified)	-6	-1	1	-1	-2	·
O=C(O)CN1C(=O)C2C3CC(C2C1=O)C1C(c2ccc(Cl)cc2)c2sc(=O)[nH]c2SC31 (stereo unspecified)	50	9	5	64*	2	15
COc1cccc(NC(=O)CSc2ccc(-c3ccco3)nn2)c1	5	4	-4	42*	11	4
COc1cc2c(cc1OC)CN(C1CC(=O)N(c3c(C)cccc3C)C1=O)CC2 (stereo unspecified)	-6	-8	0	32*	-10	1
COc1ccc(-c2csc(=Nc3ccccc3)n2CCO)cc1	-4	5	3	59*	-5	-6
O=C1CCCN1CCC1CCN(C2CC(=O)N(c3ccc(F)cc3)C2=O)CC1 (stereo unspecified)	-17	0	0	48*	7	7
Cc1cccc(C)c1-n1nnnc1C(c1ccnc2ccccc12)N(CCN(C)C)Cc1ccccc1 (stereo unspecified)	·	-4	·	-9	-2	·
O=c1c2ccccc2sn1-c1cccc(Cl)c1	·	-7	0	82*	4	84*
O=C(CCN1CCC(c2ccccc2)C1)c1ccc2c(c1)OCCO2 (stereo unspecified)	18	3	2	36*	1	19
O=C(c1ccccc1F)N1CCN(c2ccccc2F)CC1	0	-2	4	-1	-2	·
CCOc1ccc(Cl)cc1-c1cc(C(=O)NCCOC)[nH]n1	·	4	·	-4	-3	·
CC(=O)Oc1ccc(N2C(=O)C3C4C=CC(CO)(O4)C3C2=O)cc1 (stereo unspecified)	-4	4	3	85*	0	79*
CC(=O)Nc1ccc(SC[C@H](C)CN2CC[C@H](O)CCC2=O)cc1	-2	1	-6	26*	3	38*
Cc1cc(C)nc(SCCN2CCCCC2)n1	5	-7	10	26*	-7	21
O=c1c2ccccc2sn1-c1ccc(S(=O)(=O)N2CCCC2)cc1	-2	-15	-6	95*	-24	97*
COc1cc(N=c2ssnc2Cl)cc(OC)c1	6	4	22	63*	16	92*
COCCN(CCOC)C(=O)CSc1ccc(S(=O)(=O)N2CCN(C)CC2)cn1	11	0	3	0	1	·
CN1c2ccsc2C(O)=C(C(=S)Nc2ccc(F)c(Cl)c2)S1(=O)=O	-36	-3	-12	30*	-17	21
CC(C)Oc1cccc(-c2n[nH]c(=S)n2N=Cc2cccc([N+](=O)[O-])c2)c1	·	8	·	34*	-2	25*
O=C(NCc1ccccc1)C(c1ccco1)N1CCN(c2ccccc2F)CC1 (stereo unspecified)	·	6	·	0	8	·
CC(=O)Nc1ccc(-c2cc(N)n(-c3ccccc3)n2)cc1	-8	-11	-1	-2	-10	·
SMILES	GASC-1 inh	SIAE inh	HTRA1 inhibitor	PRMT1 FP inh	ABHD4 inh	PRMT1 confirm
CCOc1ccc(C(=O)NC(Cc2ccccc2)C(=O)OC)cc1 (stereo unspecified)	-82	7	0	-5	-3	·
CC(C)CCNC(=O)[C@H]1COC(O)([C@H](Cc2ccccc2)NC(=O)[C@@H](NC(=O)OCc2ccccc2)C(C)C)CN1C (stereo partly specified)	·	-4	·	-1	3	·
CCCCN=Cc1sc2ccc(OCC)cc2c1O	5	3	-3	30*	-2	32*
O=Cc1ccc(-c2ccccc2C(=O)O)o1	7	1	-1	4	-2	·
CC(=O)c1sc2nsc(SCCN3CCOCC3)c2c1N	-4	-2	·	67*	6	10
CC(C)(C)C(=O)OC12CCCN(C1)/C(=C/c1ccncc1)C2 (stereo unspecified)	·	-7	·	0	0	·
